Results taken from ChEMBL document CHEMBL1130193, “Synthesis, cardiotonic activity, and structure-activity relationships of 17 beta-guanylhydrazone derivatives of 5 beta-androstane-3 beta, 14 beta-diol acting on the Na+,K(+)-ATPase receptor” (J Med Chem, 1997).

Experiments:
[1] = organism: Cavia porcellus; assay: (§1) In vitro inotropic activity was determined by the affects of contractile force on guinea pig left atrium.; assay type: functional, organism-based; conditions: Cardiac atrium
How it was run: (§2)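 Isolated atrium preparations in solution bubbled with 95% O2/5% CO2, driven by platinum electrodes with square-wave pulses at 1 Hz (1 ms, twice threshold voltage). After 60 min equilibration, cumulative concentrations were added, each kept until maximal response or arrhythmias appeared.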

[2] = organism: Cavia porcellus; assay: In vitro inotropic activity was determined by the affects of contractile force on guinea pig left atrium; Maximal increase in force of contraction; assay type: functional; conditions: Cardiac atrium; how it was run: as §2
[3] = organism: Cavia porcellus; assay: In vitro inotropic activity was determined by the affects of contractile force on guinea pig left atrium; assay type: functional, Cardiac atrium; how it was run: as §2
[4] = molecular target: Sodium/potassium-transporting ATPase subunit alpha-1 (Canis lupus familiaris, UniProt P50997); assay: Inhibition of Na+/K+ ATPase from dog kidney
[5] = % of preparations of arrhythmogenic activity was determined by the onset of the first series of ectopic beats; assay type: functional, Heart; design: concentration or dose not given beside the values; how it was run: as §2
[6] = Arrhythmogenic activity was determined by the onset of the first series of ectopic beats; assay type: functional, Heart; how it was run: as §2
[7] = organism: Cavia porcellus; assay: as §1; assay type: functional, Cardiac atrium; how it was run: as §2

Question: Which results are given for C[C@]12CC[C@H](O)C[C@H]1CC[C@@H]1[C@@H]2CC[C@]2(C)[C@@H](/C=N/N=C(N)N)CC[C@]12O.Cl?
Answer: EC50 [1]: 4 µM; Emax [2]: 265%; concentration giving Emax [3]: 30 µM; IC50 [4]: 1.58 µM; Activity [5]: 57%; Activity [6]: 30 µM

Question: For C[C@]12CC[C@H](O)C[C@H]1CC[C@@H]1[C@@H]2CC[C@]2(C)[C@@H](/C=C/C=N/NC3=NCCN3)CC[C@]12O, which EC50 [1] is on record?
Answer: 9 µM

Question: What about the Emax [2] of the same compound?
Answer: 136%

Question: And the “concentration giving Emax” value [3]?
Answer: 100 µM

Question: And the Activity [5]?
Answer: 50%

Question: And the Activity [6]?
Answer: 100 µM

Question: What does the source list for C[C@]12CC[C@H](O)C[C@H]1CC[C@@H]1[C@@H]2CC[C@]2(C)[C@@H](/C=C/C=C/C=N/N=C(N)N)CC[C@]12O?
Answer: EC50 [1]: 15 µM; Emax [2]: 98%; concentration giving Emax [3]: 100 µM; IC50 [4]: 7.94 µM; Activity [5]: 100%; Activity [6]: 300 µM

Question: Which results are given for C[C@]12CC[C@H](O)C[C@H]1CC[C@@H]1[C@@H]2CC[C@]2(C)[C@@H](/C=N/NC3=NCCN3)CC[C@]12O?
Answer: EC50 [1]: 17 µM; Emax [2]: 129%; concentration giving Emax [3]: 300 µM; Activity [5]: 0%; Activity [6]: 300 µM

Question: For C[C@]12CC[C@H](O)C[C@H]1CC[C@@H]1[C@@H]2CC[C@]2(C)[C@@H](/C=N/NC3=NCCCN3)CC[C@]12O, which EC50 [1] is on record?
Answer: 5 µM

Question: And the Emax [2]?
Answer: 62%

Question: And the “concentration giving Emax” value [3]?
Answer: 30 µM

Question: What about the Activity [6] of the same compound?
Answer: 30 µM

Question: For C[C@]12CC[C@H](O)C[C@H]1CC[C@@H]1[C@@H]2CC[C@]2(C)[C@@H](/C=C/C=N/N=C(N)N)CC[C@]12O, which EC50 [1] is on record?
Answer: 0.4 µM

Question: What about the Emax [2] of the same compound?
Answer: 140%

Question: And the “concentration giving Emax” value [3]?
Answer: 3 µM

Question: What about the IC50 [4] of the same compound?
Answer: 0.16 µM

Question: And the Activity [5]?
Answer: 20%

Question: And the Activity [6]?
Answer: 3 µM

Question: What does the source list for C[C@]12CC[C@H](O)C[C@H]1CC[C@@H]1[C@@H]2CC[C@]2(C)[C@@H](CNN=C(N)N)CC[C@]12O.Cl?
Answer: EC50 [1]: 8 µM; Emax [2]: 166%; concentration giving Emax [3]: 30 µM; IC50 [4]: 2 µM; Activity [5]: 0%; Activity [6]: 100 µM

Question: Which EC50 [1] does the source give for C[C@]12CC[C@H](O)C[C@H]1CC[C@@H]1[C@@H]2CC[C@]2(C)[C@@H](/C=C/C3=CC(=O)OC3)CC[C@]12O here?
Answer: 14 µM

Question: And the Emax [2]?
Answer: 110%

Question: What about the IC50 [4] of the same compound?
Answer: 3.98 µM

Question: And the Activity [5]?
Answer: 0%

Question: What about the Activity [6] of the same compound?
Answer: 300 µM

Question: And the “concentration giving Emax” value [7]?
Answer: 100 µM

Question: For C[C@]12CC[C@H](O)C[C@H]1CC[C@@H]1[C@@H]2CC[C@]2(C)[C@@H](C3=CC(=O)OC3)CC[C@]12O [DIGITOXIGENIN], which EC50 [1] is on record?
Answer: 0.6 µM

Question: And the Emax [2]?
Answer: 200%

Question: What about the IC50 [4] of the same compound?
Answer: 0.5 µM

Question: What about the Activity [5] of the same compound?
Answer: 60%

Question: And the Activity [6]?
Answer: 10 µM

Question: What about the “concentration giving Emax” value [7] of the same compound?
Answer: 3 µM

Question: Which EC50 [1] does the source give for C[C@H]1O[C@@H](O[C@H]2[C@@H](O)C[C@H](O[C@H]3[C@@H](O)C[C@H](O[C@H]4CC[C@@]5(C)[C@H](CC[C@@H]6[C@@H]5C[C@@H](O)[C@]5(C)[C@@H](C7=CC(=O)OC7)CC[C@]65O)C4)O[C@@H]3C)O[C@@H]2C)C[C@H](O)[C@@H]1O [DIGOXIN] here?
Answer: 0.4 µM

Question: What about the “concentration giving Emax” value [3] of the same compound?
Answer: 1 µM

Question: What about the Activity [5] of the same compound?
Answer: 50%

Question: What about the Activity [6] of the same compound?
Answer: 3 µM
